Experimental data from different studies.
Target: Ephrin type-A receptor 8 (EPHA8, Homo sapiens, UniProt P29322)
One construct used (P29322 1-1005): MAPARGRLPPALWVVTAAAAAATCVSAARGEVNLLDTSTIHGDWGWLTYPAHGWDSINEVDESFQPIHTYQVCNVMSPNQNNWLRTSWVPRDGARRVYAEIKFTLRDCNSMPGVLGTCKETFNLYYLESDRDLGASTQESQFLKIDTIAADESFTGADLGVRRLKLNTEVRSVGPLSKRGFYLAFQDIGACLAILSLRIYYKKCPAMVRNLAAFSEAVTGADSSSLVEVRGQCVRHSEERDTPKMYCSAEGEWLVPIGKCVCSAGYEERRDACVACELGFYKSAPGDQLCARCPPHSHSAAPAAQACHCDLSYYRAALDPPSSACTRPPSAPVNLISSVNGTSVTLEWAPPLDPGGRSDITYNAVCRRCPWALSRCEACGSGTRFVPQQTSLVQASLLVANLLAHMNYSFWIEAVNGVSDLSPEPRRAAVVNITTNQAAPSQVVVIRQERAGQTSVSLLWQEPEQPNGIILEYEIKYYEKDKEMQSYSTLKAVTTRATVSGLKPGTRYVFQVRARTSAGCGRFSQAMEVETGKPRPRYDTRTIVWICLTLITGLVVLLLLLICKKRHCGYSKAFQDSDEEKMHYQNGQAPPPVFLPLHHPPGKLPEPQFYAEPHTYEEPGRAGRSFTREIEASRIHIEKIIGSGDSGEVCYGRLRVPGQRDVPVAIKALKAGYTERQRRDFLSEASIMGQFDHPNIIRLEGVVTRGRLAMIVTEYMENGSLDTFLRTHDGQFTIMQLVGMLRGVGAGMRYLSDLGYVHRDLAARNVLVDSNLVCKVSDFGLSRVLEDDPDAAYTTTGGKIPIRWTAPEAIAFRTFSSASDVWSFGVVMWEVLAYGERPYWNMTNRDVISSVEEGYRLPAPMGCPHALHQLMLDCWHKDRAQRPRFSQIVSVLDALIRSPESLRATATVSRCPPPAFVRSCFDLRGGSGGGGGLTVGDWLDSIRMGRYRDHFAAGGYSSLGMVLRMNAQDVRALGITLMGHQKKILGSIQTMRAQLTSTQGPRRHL

| SMILES | assay | setting | remaining binding |
| --- | --- | --- | --- |
| O=C(c1ccc(Nc2ncc(Cl)c(-c3cc4ccccc4s3)n2)cc1)N1CCC(N2CCCC2)CC1 | binding, competition with immobilised ligand | 1 µM | 83% |
| C=CC(=O)N1CCC(C(=O)NCC(=O)N2CCN(c3nc(-c4cnc(N)nc4C(F)F)nc(N4CCOCC4)n3)CC2)CC1 | binding, competition with immobilised ligand | 1 µM | 100% |
| Nc1ncc2c(n1)-c1c([nH]c3ccc(C#CC4CC4)cc13)CCCC2 | binding, competition with immobilised ligand | 1 µM | 89% |
| COc1cc(-c2cn(C3CCc4c(F)cccc4N(CC(F)(F)F)C3=O)nn2)ccc1-n1cnc(C)c1 (centres unmarked) | cell-free assay, competition with immobilised ligand | 1 µM | 100% |
| COc1cnc(Nc2cccc(S(N)(=O)=O)c2)nc1N1CCN(c2ccccc2)C(=O)C1 | binding, competition with immobilised ligand | 1 µM | 100% |
| Nc1c(C(=O)NCc2ccc(C(=O)NCCCC3CCCCC3)cc2)cnn1-c1ccccc1 | cell-free assay, competition with immobilised ligand | 0.1 µM | 100% |
| COc1ncc2cc3ccccc3nc2c1C#N | cell-free assay, competition with immobilised ligand | 5 µM | 94% |
| O=c1nc(-c2ccccn2)sc2ccccc12 | cell-free assay, competition with immobilised ligand | 1 µM | 78% |
| COc1ccnn2ncc(-c3ccnc(N(C)C)n3)c12 | binding | 1 µM | 100% |
| CNC(=O)[C@@H]1CC[C@@H](n2c(-c3ccc4cnccc4c3)nc3ccc(C(=O)NCc4cccc(C(N)=O)c4)cc32)C1 | binding, competition with immobilised ligand | 1 µM | 91% |
| O=C(c1ccc(Nc2ncc(Cl)c(-c3ccc(Cl)s3)n2)cc1)N1CCC(N2CCCC2)CC1 | binding, competition with immobilised ligand | 1 µM | 91% |
| CN(C)c1ncc(F)c(-c2cnn3ncccc23)n1 | binding | 1 µM | 100% |
| C[C@@H]1CN(c2cc(-c3n[nH]c4ccc(OC5(C)CC5)cc34)ncn2)C[C@H](C)O1 | cell-free assay, competition with immobilised ligand | 0.1 µM | 82% |
| O=C(Nc1c[nH]nc1C(=O)NC1CCNCC1)c1cc(F)cc(F)c1 | binding, competition with immobilised ligand | 1 µM | 100% |
| CC1CCCN1c1nccc(-c2cnn3ncccc23)n1 (centres unmarked) | binding | 1 µM | 100% |
| O=C(c1ccc(Nc2nccc(-c3cc4ccccc4s3)n2)cc1)N1CCC(N2CCCC2)CC1 | binding, competition with immobilised ligand | 1 µM | 100% |
| NS(=O)(=O)c1cc(NC(=O)C2(c3ccccc3Cl)CC2)ccc1Oc1cccc(Cl)c1 | cell-free assay, competition with immobilised ligand | 1 µM | 80% |
| c1cnn2ncc(-c3ccnc(N4CCC45COC5)n3)c2c1 | binding | 1 µM | 89% |
| CC1=C(C#N)C(c2ccc3c(c2)c(NC(=O)c2ccccc2C)nn3C)C(C#N)=C(C)N1 | cell-free assay, competition with immobilised ligand | 1 µM | 100% |
| N[C@@H]1CCN(c2nccc(-c3cnn4ncccc34)n2)C1 | binding | 1 µM | 100% |
